Assay results reported in ChEMBL document CHEMBL5058577, “EUbOPEN Chemogenomics Library 2 (Multiplex)” (2022).

System: U2OS
Experiment: Multiplex assay against U2OS
Assay type: toxicity, cell-based
Conditions: human
In short: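 Live cells were stained at seeding with Hoechst33342, BioTracker Green Microtubule Cytoskeleton Dye, MitoTracker Red and Annexin V Alexa Fluor 680, then imaged on a CQ1 microscope at 37°C and 5% CO2 after compound addition. CellPathfinder machine-learning gating split cells into Hoechst high-intensity objects or normal cells. Normal cells were split into healthy, pyknosed or fragmented nuclei, and pyknosed cells into mitotic or apoptotic. Tubulin, mitochondrial-mass and membrane-permeability phenotypes are per cents of healthy-nucleus cells.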

[1] = 12 h, 1 µM, compound concentration 1 uM, replicate 1
[2] = 12 h, 1 µM, compound concentration 1 uM, replicate 2
[3] = 12 h, 10 µM, compound concentration 10 uM, replicate 1
[4] = 12 h, 10 µM, compound concentration 10 uM, replicate 2
[5] = 24 h, 1 µM, compound concentration 1 uM, replicate 1
[6] = 24 h, 1 µM, compound concentration 1 uM, replicate 2
[7] = 24 h, 10 µM, compound concentration 10 uM, replicate 1
[8] = 24 h, 10 µM, compound concentration 10 uM, replicate 2
[9] = 48 h, 1 µM, compound concentration 1 uM, replicate 1
[10] = 48 h, 1 µM, compound concentration 1 uM, replicate 2
[11] = 48 h, 10 µM, compound concentration 10 uM, replicate 1
[12] = 48 h, 10 µM, compound concentration 10 uM, replicate 2

## Cc1ccc(C(C)(O)c2nc3ccccc3s2)c(C)c1 (stereo unspecified)
[1]
  Population Apoptotic (%): 86%
  Population Fragmented Nuclei (%): 19%
  Population Healthy Nuclei (%): 70%
  Population Hoechst High Intensity Objects (%): 3%
  Population Membrane Permeable-Phenotype (%): 4%
  Population Mitochondria Different-Phenotype (%): 1%
  Population Mitotic Cells (%): 13%
  Population Normal (%): 96%
  Population Pyknosed Nuclei (%): 9%
  Population Tubulin-Different-Phenotype (%): 2%
  Total Cell Count: 249
[2]
  Population Apoptotic (%): 100%
  Population Fragmented Nuclei (%): 17%
  Population Healthy Nuclei (%): 78%
  Population Hoechst High Intensity Objects (%): 0%
  Population Membrane Permeable-Phenotype (%): 9%
  Population Mitochondria Different-Phenotype (%): 4%
  Population Mitotic Cells (%): 0%
  Population Normal (%): 99%
  Population Pyknosed Nuclei (%): 3%
  Population Tubulin-Different-Phenotype (%): 5%
  Total Cell Count: 141
[3]
  Population Apoptotic (%): 100%
  Population Fragmented Nuclei (%): 25%
  Population Healthy Nuclei (%): 67%
  Population Hoechst High Intensity Objects (%): 2%
  Population Membrane Permeable-Phenotype (%): 9%
  Population Mitochondria Different-Phenotype (%): 3%
  Population Mitotic Cells (%): 0%
  Population Normal (%): 97%
  Population Pyknosed Nuclei (%): 6%
  Population Tubulin-Different-Phenotype (%): 3%
  Total Cell Count: 234
[4]
  Population Apoptotic (%): 66%
  Population Fragmented Nuclei (%): 18%
  Population Healthy Nuclei (%): 77%
  Population Hoechst High Intensity Objects (%): 4%
  Population Membrane Permeable-Phenotype (%): 3%
  Population Mitochondria Different-Phenotype (%): 1%
  Population Mitotic Cells (%): 33%
  Population Normal (%): 95%
  Population Pyknosed Nuclei (%): 3%
  Population Tubulin-Different-Phenotype (%): 1%
  Total Cell Count: 89
[5]
  Population Apoptotic (%): 92%
  Population Fragmented Nuclei (%): 22%
  Population Healthy Nuclei (%): 69%
  Population Hoechst High Intensity Objects (%): 1%
  Population Membrane Permeable-Phenotype (%): 4%
  Population Mitochondria Different-Phenotype (%): 0%
  Population Mitotic Cells (%): 7%
  Population Normal (%): 98%
  Population Pyknosed Nuclei (%): 8%
  Population Tubulin-Different-Phenotype (%): 3%
  Total Cell Count: 327
[6]
  Population Apoptotic (%): 90%
  Population Fragmented Nuclei (%): 13%
  Population Healthy Nuclei (%): 80%
  Population Hoechst High Intensity Objects (%): 0%
  Population Membrane Permeable-Phenotype (%): 6%
  Population Mitochondria Different-Phenotype (%): 3%
  Population Mitotic Cells (%): 10%
  Population Normal (%): 99%
  Population Pyknosed Nuclei (%): 6%
  Population Tubulin-Different-Phenotype (%): 4%
  Total Cell Count: 159
[7]
  Population Apoptotic (%): 88%
  Population Fragmented Nuclei (%): 22%
  Population Healthy Nuclei (%): 71%
  Population Hoechst High Intensity Objects (%): 1%
  Population Membrane Permeable-Phenotype (%): 5%
  Population Mitochondria Different-Phenotype (%): 3%
  Population Mitotic Cells (%): 11%
  Population Normal (%): 98%
  Population Pyknosed Nuclei (%): 6%
  Population Tubulin-Different-Phenotype (%): 3%
  Total Cell Count: 272
[8]
  Population Apoptotic (%): 75%
  Population Fragmented Nuclei (%): 16%
  Population Healthy Nuclei (%): 75%
  Population Hoechst High Intensity Objects (%): 4%
  Population Membrane Permeable-Phenotype (%): 3%
  Population Mitochondria Different-Phenotype (%): 1%
  Population Mitotic Cells (%): 25%
  Population Normal (%): 95%
  Population Pyknosed Nuclei (%): 7%
  Total Cell Count: 113
[9]
  Population Apoptotic (%): 88%
  Population Fragmented Nuclei (%): 16%
  Population Healthy Nuclei (%): 74%
  Population Hoechst High Intensity Objects (%): 2%
  Population Membrane Permeable-Phenotype (%): 5%
  Population Mitochondria Different-Phenotype (%): 2%
  Population Mitotic Cells (%): 11%
  Population Normal (%): 97%
  Population Pyknosed Nuclei (%): 9%
  Population Tubulin-Different-Phenotype (%): 2%
  Total Cell Count: 442
[10]
  Population Apoptotic (%): 94%
  Population Fragmented Nuclei (%): 15%
  Population Healthy Nuclei (%): 76%
  Population Hoechst High Intensity Objects (%): 3%
  Population Membrane Permeable-Phenotype (%): 6%
  Population Mitochondria Different-Phenotype (%): 3%
  Population Mitotic Cells (%): 5%
  Population Normal (%): 96%
  Population Pyknosed Nuclei (%): 8%
  Population Tubulin-Different-Phenotype (%): 5%
  Total Cell Count: 215
[11]
  Population Apoptotic (%): 96%
  Population Fragmented Nuclei (%): 23%
  Population Healthy Nuclei (%): 69%
  Population Hoechst High Intensity Objects (%): 2%
  Population Membrane Permeable-Phenotype (%): 6%
  Population Mitochondria Different-Phenotype (%): 1%
  Population Mitotic Cells (%): 3%
  Population Normal (%): 97%
  Population Pyknosed Nuclei (%): 7%
  Population Tubulin-Different-Phenotype (%): 4%
  Total Cell Count: 365
[12]
  Population Apoptotic (%): 85%
  Population Fragmented Nuclei (%): 11%
  Population Healthy Nuclei (%): 83%
  Population Hoechst High Intensity Objects (%): 5%
  Population Membrane Permeable-Phenotype (%): 5%
  Population Mitotic Cells (%): 14%
  Population Normal (%): 94%
  Population Pyknosed Nuclei (%): 5%
  Total Cell Count: 147

## CN(C)c1ccnc2sc3c(=O)n(N4CCCCCC4)cnc3c12
[1]
  Population Apoptotic (%): 81%
  Population Fragmented Nuclei (%): 19%
  Population Healthy Nuclei (%): 72%
  Population Hoechst High Intensity Objects (%): 1%
  Population Membrane Permeable-Phenotype (%): 4%
  Population Mitochondria Different-Phenotype (%): 2%
  Population Mitotic Cells (%): 18%
  Population Normal (%): 98%
  Population Pyknosed Nuclei (%): 7%
  Population Tubulin-Different-Phenotype (%): 2%
  Total Cell Count: 284
[2]
  Population Apoptotic (%): 87%
  Population Fragmented Nuclei (%): 16%
  Population Healthy Nuclei (%): 77%
  Population Membrane Permeable-Phenotype (%): 6%
  Population Mitotic Cells (%): 12%
  Population Pyknosed Nuclei (%): 6%
  Total Cell Count: 132
[3]
  Population Apoptotic (%): 41%
  Population Fragmented Nuclei (%): 30%
  Population Healthy Nuclei (%): 56%
  Population Hoechst High Intensity Objects (%): 4%
  Population Membrane Permeable-Phenotype (%): 30%
  Population Mitochondria Different-Phenotype (%): 14%
  Population Mitotic Cells (%): 58%
  Population Normal (%): 95%
  Population Pyknosed Nuclei (%): 12%
  Population Tubulin-Different-Phenotype (%): 20%
  Total Cell Count: 249
[4]
  Population Apoptotic (%): 88%
  Population Fragmented Nuclei (%): 18%
  Population Healthy Nuclei (%): 71%
  Population Hoechst High Intensity Objects (%): 5%
  Population Membrane Permeable-Phenotype (%): 23%
  Population Mitochondria Different-Phenotype (%): 27%
  Population Mitotic Cells (%): 11%
  Population Normal (%): 94%
  Population Pyknosed Nuclei (%): 9%
  Population Tubulin-Different-Phenotype (%): 22%
  Total Cell Count: 101
[5]
  Population Apoptotic (%): 87%
  Population Fragmented Nuclei (%): 16%
  Population Healthy Nuclei (%): 72%
  Population Hoechst High Intensity Objects (%): 2%
  Population Membrane Permeable-Phenotype (%): 3%
  Population Mitochondria Different-Phenotype (%): 3%
  Population Mitotic Cells (%): 12%
  Population Normal (%): 97%
  Population Pyknosed Nuclei (%): 10%
  Population Tubulin-Different-Phenotype (%): 1%
  Total Cell Count: 326
[6]
  Population Apoptotic (%): 72%
  Population Fragmented Nuclei (%): 15%
  Population Healthy Nuclei (%): 76%
  Population Membrane Permeable-Phenotype (%): 6%
  Population Mitotic Cells (%): 27%
  Population Pyknosed Nuclei (%): 7%
  Population Tubulin-Different-Phenotype (%): 4%
  Total Cell Count: 150
[7]
  Population Apoptotic (%): 68%
  Population Fragmented Nuclei (%): 28%
  Population Healthy Nuclei (%): 56%
  Population Hoechst High Intensity Objects (%): 4%
  Population Membrane Permeable-Phenotype (%): 22%
  Population Mitochondria Different-Phenotype (%): 15%
  Population Mitotic Cells (%): 31%
  Population Normal (%): 95%
  Population Pyknosed Nuclei (%): 15%
  Population Tubulin-Different-Phenotype (%): 14%
  Total Cell Count: 260
[8]
  Population Apoptotic (%): 100%
  Population Fragmented Nuclei (%): 11%
  Population Healthy Nuclei (%): 75%
  Population Hoechst High Intensity Objects (%): 3%
  Population Membrane Permeable-Phenotype (%): 23%
  Population Mitochondria Different-Phenotype (%): 25%
  Population Mitotic Cells (%): 0%
  Population Normal (%): 96%
  Population Pyknosed Nuclei (%): 13%
  Population Tubulin-Different-Phenotype (%): 24%
  Total Cell Count: 108
[9]
  Population Apoptotic (%): 90%
  Population Fragmented Nuclei (%): 17%
  Population Healthy Nuclei (%): 74%
  Population Hoechst High Intensity Objects (%): 2%
  Population Membrane Permeable-Phenotype (%): 4%
  Population Mitochondria Different-Phenotype (%): 1%
  Population Mitotic Cells (%): 9%
  Population Normal (%): 97%
  Population Pyknosed Nuclei (%): 8%
  Population Tubulin-Different-Phenotype (%): 2%
  Total Cell Count: 486
[10]
  Population Apoptotic (%): 92%
  Population Fragmented Nuclei (%): 15%
  Population Healthy Nuclei (%): 72%
  Population Membrane Permeable-Phenotype (%): 5%
  Population Mitochondria Different-Phenotype (%): 5%
  Population Mitotic Cells (%): 7%
  Population Pyknosed Nuclei (%): 11%
  Total Cell Count: 239
[11]
  Population Apoptotic (%): 68%
  Population Fragmented Nuclei (%): 28%
  Population Healthy Nuclei (%): 57%
  Population Hoechst High Intensity Objects (%): 4%
  Population Membrane Permeable-Phenotype (%): 15%
  Population Mitochondria Different-Phenotype (%): 11%
  Population Mitotic Cells (%): 31%
  Population Normal (%): 95%
  Population Pyknosed Nuclei (%): 14%
  Population Tubulin-Different-Phenotype (%): 7%
  Total Cell Count: 325
[12]
  Population Apoptotic (%): 72%
  Population Fragmented Nuclei (%): 15%
  Population Healthy Nuclei (%): 61%
  Population Hoechst High Intensity Objects (%): 9%
  Population Membrane Permeable-Phenotype (%): 21%
  Population Mitochondria Different-Phenotype (%): 19%
  Population Mitotic Cells (%): 27%
  Population Normal (%): 90%
  Population Pyknosed Nuclei (%): 22%
  Population Tubulin-Different-Phenotype (%): 23%
  Total Cell Count: 140
